Assay results from ChEMBL document CHEMBL1681637, “Synthesis and antitubercular activity of monocyclic nitroimidazoles: insights from econazole” (Bioorg Med Chem Lett, 2011).
Converted amounts (≈) assume the structure as drawn.

system: Mycobacterium tuberculosis; test: Antitubercular activity against multidrug-resistant Mycobacterium tuberculosis H37Rv after 7 days by alamar blue assay; assay type: functional; conditions: 168 h

Row | SMILES | MIC [µg/mL]
1 | O=[N+]([O-])c1cn(CC(OCc2ccc(F)cc2)c2ccc(Cl)cc2Cl)c(Br)n1 (racemic) | > 256
2 | COc1nc([N+](=O)[O-])cn1CC(OCc1ccc(Cl)cc1)c1ccc(F)cc1F (racemic) | > 16
3 | O=[N+]([O-])c1cn(CC(OCc2cc(F)ccc2F)c2ccc(Cl)cc2Cl)cn1 (racemic) | > 256
4 | O=[N+]([O-])c1ccc(C(O)Cn2cc([N+](=O)[O-])nc2Br)cc1 (racemic) | 64 (≈ 179 µM)
5 | O=[N+]([O-])c1cn(CC(O)c2ccc(F)cc2F)c(Br)n1 (racemic) | 64 (≈ 184 µM)
6 | COc1nc([N+](=O)[O-])cn1CC(OCc1ccc(F)cc1)c1ccc(Cl)cc1Cl (racemic) | > 256
7 | O=[N+]([O-])c1cn(CC(O)c2ccc(Cl)cc2)c(Br)n1 (racemic) | 64 (≈ 185 µM)
8 | COc1nc([N+](=O)[O-])cn1CC(O)c1ccc(Cl)cc1Cl (racemic) | 0.5 (≈ 1.51 µM)
9 | COc1nc([N+](=O)[O-])cn1CC(OCc1ccc(Cl)cc1)c1ccc(Cl)cc1Cl (racemic) | > 256
10 | CSc1nc([N+](=O)[O-])cn1CC(OCc1ccc(Cl)cc1)c1ccc(Cl)cc1Cl (racemic) | > 256
11 | CSc1nc([N+](=O)[O-])cn1CC(OCc1ccc(F)cc1)c1ccc(Cl)cc1Cl (racemic) | > 256
12 | COc1nc([N+](=O)[O-])cn1CC(O)c1ccc([N+](=O)[O-])cc1 (racemic) | 16 (≈ 51.9 µM)
13 | O=[N+]([O-])c1cn(CC(OCc2ccc(Cl)cc2)c2ccc(F)cc2F)c(Br)n1 (racemic) | > 256
14 | O=[N+]([O-])c1cn(CC(OCc2ccc(F)cc2)c2ccc(Cl)cc2Cl)cn1 (racemic) | > 256
15 | O=[N+]([O-])c1cn(CC(OCc2ccc(F)cc2F)c2ccc(Cl)cc2Cl)cn1 (racemic) | > 256
16 | O=[N+]([O-])c1cn(CC(O)c2ccc(F)cc2)c(Br)n1 (racemic) | 128 (≈ 388 µM)
17 | O=[N+]([O-])c1cn(CC(OCc2ccc(OC(F)(F)F)cc2)c2ccc(F)cc2F)cn1 (racemic) | > 256
18 | O=[N+]([O-])c1cn(CC(OCc2ccccc2F)c2ccc(Cl)cc2Cl)c(Br)n1 (racemic) | > 256
19 | COc1nc([N+](=O)[O-])cn1CC(O)c1ccc(C)cc1C (racemic) | 16 (≈ 54.9 µM)
20 | O=[N+]([O-])c1cn(CC(O)c2ccc(Cl)cc2Cl)c(Br)n1 (racemic) | 2 (≈ 5.25 µM)
21 | Clc1ccc(COC(Cn2ccnc2)c2ccc(Cl)cc2Cl)cc1 (stereo not given) [ECONAZOLE] | 16 (≈ 41.9 µM)
22 | COc1nc([N+](=O)[O-])cn1CC(OCc1cc(F)cc(F)c1)c1ccc(Cl)cc1Cl (racemic) | > 256
23 | CSc1nc([N+](=O)[O-])cn1CC(O)c1ccc(Cl)cc1Cl (racemic) | 16 (≈ 45.9 µM)
24 | COc1nc([N+](=O)[O-])cn1CC(O)c1ccc(F)cc1 (racemic) | 16 (≈ 56.9 µM)
25 | O=[N+]([O-])c1cn(CC(O)c2ccc(F)cc2F)cn1 (racemic) | 256 (≈ 951 µM)

Row | SMILES | MIC [µg/mL]
26 | O=[N+]([O-])c1cn(CC(OCc2cc(F)cc(F)c2)c2ccc(Cl)cc2Cl)cn1 (racemic) | > 256
27 | O=[N+]([O-])c1cn(CC(O)c2ccc(Cl)cc2Cl)cn1 (racemic) | 32 (≈ 106 µM)
28 | COc1nc([N+](=O)[O-])cn1CC(O)c1ccccc1 (racemic) | 8 (≈ 30.4 µM)
29 | O=[N+]([O-])c1cn(CC(OCc2cc(F)cc(F)c2)c2ccc(Cl)cc2Cl)c(Br)n1 (racemic) | > 256
30 | CSc1nc([N+](=O)[O-])cn1CC(OCc1cc(F)cc(F)c1)c1ccc(Cl)cc1Cl (racemic) | > 256
31 | O=[N+]([O-])c1cn(CC(O)c2ccccc2)c(Br)n1 (racemic) | 32 (≈ 103 µM)
32 | CSc1nc([N+](=O)[O-])cn1CC(OCc1ccc(Cl)cc1)c1ccc(F)cc1F (racemic) | > 256
33 | O=[N+]([O-])c1cn(CC(OCc2ccc(Cl)cc2)c2ccc(F)cc2F)cn1 (racemic) | > 256
34 | O=[N+]([O-])c1cn(CC(OCc2ccccc2F)c2ccc(Cl)cc2Cl)cn1 (racemic) | > 256
35 | O=[N+]([O-])c1cn(CC(OCc2ccc(Cl)cc2)c2ccc(Cl)cc2Cl)c(Br)n1 (racemic) | > 256
36 | COc1nc([N+](=O)[O-])cn1CC(O)c1ccc(-c2ccccc2)cc1 (racemic) | 0.5 (≈ 1.47 µM)
37 | O=[N+]([O-])c1cn2c(n1)OC[C@@H](OCc1ccc(OC(F)(F)F)cc1)C2 [PRETOMANID] | 0.13 (≈ 0.362 µM)
38 | O=[N+]([O-])c1cn(CC(OCc2ccc(OC(F)(F)F)cc2)c2ccc(Cl)cc2Cl)cn1 (racemic) | > 256
39 | O=[N+]([O-])c1cn(CC(OCc2ccc(Cl)cc2)c2ccc(Cl)cc2Cl)cn1 (racemic) | > 256
40 | COc1nc([N+](=O)[O-])cn1CC(OCc1ccc(F)cc1)c1ccc(F)cc1F (racemic) | > 32
41 | Cc1nc([N+](=O)[O-])cn1CC(OCc1ccc(Cl)cc1)c1ccc(Cl)cc1Cl (racemic) | > 256
42 | O=[N+]([O-])c1cn(CC(O)c2ccc(-c3ccccc3)cc2)c(Br)n1 (racemic) | > 256
43 | Cc1ccc(C(O)Cn2cc([N+](=O)[O-])nc2Br)c(C)c1 (racemic) | 128 (≈ 376 µM)
44 | O=[N+]([O-])c1cn(CC(OCc2ccc(F)cc2)c2ccc(F)cc2F)cn1 (racemic) | > 256
45 | COc1nc([N+](=O)[O-])cn1CC(O)c1ccc(Cl)cc1 (racemic) | 16 (≈ 53.7 µM)
46 | COc1nc([N+](=O)[O-])cn1CC(O)c1ccc(F)cc1F (racemic) | 4 (≈ 13.4 µM)
47 | COc1nc([N+](=O)[O-])cn1CC(OCc1ccc(OC(F)(F)F)cc1)c1ccc(Cl)cc1Cl (racemic) | > 256
48 | COc1nc([N+](=O)[O-])cn1CC(OCc1ccc(OC(F)(F)F)cc1)c1ccc(F)cc1F (racemic) | > 256
49 | Cc1nc([N+](=O)[O-])cn1CC(O)c1ccc(Cl)cc1Cl (racemic) | > 256
50 | O=[N+]([O-])c1cn(CC(OCc2cc(F)cc(F)c2)c2ccc(F)cc2F)cn1 (racemic) | > 256

system: Mycobacterium tuberculosis; test: Antitubercular activity against multidrug-resistant Mycobacterium tuberculosis H37Rv under anaerobic condition after 7 days by GFP reporter gene assay; assay type: functional; conditions: 168 h
Outline: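 GFP-expressing Mtb H37Rv, made non-replicating by the Wayne hypoxia model, was added to 2-fold DMSO serial compound dilutions inside an anaerobic chamber. Plates were held at 37 °C for 7 days under anaerobiosis, then diluted 10-fold into fresh medium and outgrown for 2 days. Fluorescence was read at ex 485/em 520 nm. MIC was the lowest concentration giving 80% fluorescence inhibition versus bacteria-only wells.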

Row | SMILES | MIC [µg/mL]
51 | COc1nc([N+](=O)[O-])cn1CC(O)c1ccc(Cl)cc1Cl (racemic) | 4 (≈ 12 µM)
52 | O=[N+]([O-])c1cn(CC(O)c2ccc(Cl)cc2Cl)c(Br)n1 (racemic) | 8 (≈ 21 µM)
53 | COc1nc([N+](=O)[O-])cn1CC(O)c1ccc(-c2ccccc2)cc1 (racemic) | 1 (≈ 2.95 µM)
54 | O=[N+]([O-])c1cn2c(n1)OC[C@@H](OCc1ccc(OC(F)(F)F)cc1)C2 [PRETOMANID] | 2 (≈ 5.57 µM)
55 | COc1nc([N+](=O)[O-])cn1CC(O)c1ccc(F)cc1F (racemic) | 4 (≈ 13.4 µM)
